Laboratory results taken from ChEMBL document CHEMBL4765248, “Design, synthesis, biological evaluation and molecular docking study of novel thieno[3,2-d]pyrimidine derivatives as potent FAK inhibitors” (Eur J Med Chem, 2020).

Columns and labels:
[1] = system: U-87 MG; experiment: Antiproliferative activity against human U-87MG cells assessed as inhibition of cell growth measured after 72 hrs by MTT assay; format: functional, cell-based, U-87MG ATCC
How it was run: (§1)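 Cells were seeded at 4000–5000/well and held 24 h at 37 °C in 5% CO2. Compounds were added at the indicated final concentrations and incubated 72 h. MTT was added (5 mg/mL in PBS, stated as final) for 4 h at 37 °C. Formazan was dissolved in DMSO and absorbance read at 490 nm. The 50% growth-inhibitory concentration is the mean of three independent experiments ± SE.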

[2] = system: A549; experiment: Antiproliferative activity against human A549 cells assessed as inhibition of cell growth measured after 72 hrs by MTT assay; format: functional, cell-based; settings: A549, 72 h; how it was run: as §1
[3] = target: RAC-alpha serine/threonine-protein kinase (Homo sapiens) (UniProt P31749); experiment: Inhibition of His-tagged human full length AKT1 expressed in baculovirus expression system at 1 uM by Selectscreen kinase assay
Chain of RAC-alpha serine/threonine-protein kinase (Homo sapiens) (P31749 whole entry): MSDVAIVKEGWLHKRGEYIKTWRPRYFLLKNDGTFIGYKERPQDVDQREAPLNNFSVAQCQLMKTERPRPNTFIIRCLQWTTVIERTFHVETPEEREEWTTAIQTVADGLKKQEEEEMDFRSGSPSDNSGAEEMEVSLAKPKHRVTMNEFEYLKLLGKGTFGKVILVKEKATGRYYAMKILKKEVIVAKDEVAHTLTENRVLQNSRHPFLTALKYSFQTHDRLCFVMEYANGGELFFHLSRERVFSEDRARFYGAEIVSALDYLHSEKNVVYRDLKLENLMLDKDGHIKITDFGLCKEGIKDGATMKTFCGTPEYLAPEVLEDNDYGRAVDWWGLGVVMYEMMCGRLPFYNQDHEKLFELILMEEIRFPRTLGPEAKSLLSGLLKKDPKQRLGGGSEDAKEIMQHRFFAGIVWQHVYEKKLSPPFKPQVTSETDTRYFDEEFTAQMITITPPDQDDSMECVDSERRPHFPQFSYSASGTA
How it was run: (§2)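 Single-point screen at 1 μM final against a panel of 25 kinases using a commercial profiling service; mean of three independent experiments each run in triplicate.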

[4] = target: Cyclin-dependent kinase 2 (Homo sapiens) (UniProt P24941); experiment: Inhibition of human CDK2 at 1 uM by Selectscreen kinase assay; how it was run: as §2
[5] = target: Dual specificity mitogen-activated protein kinase kinase 1 (Homo sapiens) (UniProt Q02750); experiment: Inhibition of His-tagged full length human MEK1 expressed in baculovirus expression system at 1 uM by Selectscreen kinase assay; how it was run: as §2
Chain of Dual specificity mitogen-activated protein kinase kinase 1 (Homo sapiens) (Q02750 whole entry): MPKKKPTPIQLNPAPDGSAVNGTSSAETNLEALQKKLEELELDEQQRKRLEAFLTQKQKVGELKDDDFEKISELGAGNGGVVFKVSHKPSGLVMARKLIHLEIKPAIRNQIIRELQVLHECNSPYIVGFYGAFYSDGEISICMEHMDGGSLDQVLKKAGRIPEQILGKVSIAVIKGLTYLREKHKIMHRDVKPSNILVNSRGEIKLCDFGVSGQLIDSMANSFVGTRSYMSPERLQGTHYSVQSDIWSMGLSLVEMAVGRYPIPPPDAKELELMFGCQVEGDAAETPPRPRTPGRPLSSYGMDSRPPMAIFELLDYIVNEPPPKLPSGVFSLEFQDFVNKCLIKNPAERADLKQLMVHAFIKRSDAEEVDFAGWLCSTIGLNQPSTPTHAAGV

[6] = target: Mitogen-activated protein kinase 1 (Homo sapiens) (UniProt P28482); experiment: Inhibition of GST-tagged full length human ERK2 expressed in Escherichia coli at 1 uM by Selectscreen kinase assay; how it was run: as §2
Chain of Mitogen-activated protein kinase 1 (Homo sapiens) (P28482 whole entry): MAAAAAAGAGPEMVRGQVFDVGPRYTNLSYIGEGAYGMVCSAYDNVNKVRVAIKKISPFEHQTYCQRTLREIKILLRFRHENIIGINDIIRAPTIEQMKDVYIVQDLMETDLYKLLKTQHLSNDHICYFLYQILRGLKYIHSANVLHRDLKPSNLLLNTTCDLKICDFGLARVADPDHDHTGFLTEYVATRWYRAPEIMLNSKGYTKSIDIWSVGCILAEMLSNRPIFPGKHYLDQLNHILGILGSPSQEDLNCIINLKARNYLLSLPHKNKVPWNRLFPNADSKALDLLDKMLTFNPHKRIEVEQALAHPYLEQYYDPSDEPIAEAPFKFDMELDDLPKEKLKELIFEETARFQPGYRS

[7] = target: Protein kinase C theta type (Homo sapiens) (UniProt Q04759); experiment: Inhibition of His-tagged full length human PKC theta expressed in baculovirus expression system at 1 uM by Selectscreen kinase assay; how it was run: as §2
Chain of Protein kinase C theta type (Homo sapiens) (Q04759 whole entry, looked up): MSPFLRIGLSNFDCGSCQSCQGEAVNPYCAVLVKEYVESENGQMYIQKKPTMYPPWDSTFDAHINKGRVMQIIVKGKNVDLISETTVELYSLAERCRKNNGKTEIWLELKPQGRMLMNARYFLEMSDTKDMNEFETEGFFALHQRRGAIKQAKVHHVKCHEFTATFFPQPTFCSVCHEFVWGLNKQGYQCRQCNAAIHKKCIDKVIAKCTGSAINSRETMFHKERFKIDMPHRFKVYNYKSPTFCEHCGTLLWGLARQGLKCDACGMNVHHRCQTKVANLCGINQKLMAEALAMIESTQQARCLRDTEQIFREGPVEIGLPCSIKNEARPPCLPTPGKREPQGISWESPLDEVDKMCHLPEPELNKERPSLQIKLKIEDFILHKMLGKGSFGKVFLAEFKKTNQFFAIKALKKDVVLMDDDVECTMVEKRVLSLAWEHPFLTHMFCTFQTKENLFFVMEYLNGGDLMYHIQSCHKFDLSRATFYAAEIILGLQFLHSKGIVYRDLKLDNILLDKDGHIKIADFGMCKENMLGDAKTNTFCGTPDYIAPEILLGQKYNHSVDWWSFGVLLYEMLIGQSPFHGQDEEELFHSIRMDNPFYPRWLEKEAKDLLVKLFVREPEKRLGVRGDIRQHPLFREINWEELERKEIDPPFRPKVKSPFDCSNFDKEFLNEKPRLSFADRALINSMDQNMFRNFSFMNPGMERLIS

[8] = target: Focal adhesion kinase 1 (Homo sapiens, UniProt Q05397); experiment: Inhibition of GST-tagged full length human FAK expressed in baculovirus expression system at 1 uM by Selectscreen kinase assay; how it was run: as §2
Chain of Focal adhesion kinase 1 (Q05397 2-1052 limits assumed): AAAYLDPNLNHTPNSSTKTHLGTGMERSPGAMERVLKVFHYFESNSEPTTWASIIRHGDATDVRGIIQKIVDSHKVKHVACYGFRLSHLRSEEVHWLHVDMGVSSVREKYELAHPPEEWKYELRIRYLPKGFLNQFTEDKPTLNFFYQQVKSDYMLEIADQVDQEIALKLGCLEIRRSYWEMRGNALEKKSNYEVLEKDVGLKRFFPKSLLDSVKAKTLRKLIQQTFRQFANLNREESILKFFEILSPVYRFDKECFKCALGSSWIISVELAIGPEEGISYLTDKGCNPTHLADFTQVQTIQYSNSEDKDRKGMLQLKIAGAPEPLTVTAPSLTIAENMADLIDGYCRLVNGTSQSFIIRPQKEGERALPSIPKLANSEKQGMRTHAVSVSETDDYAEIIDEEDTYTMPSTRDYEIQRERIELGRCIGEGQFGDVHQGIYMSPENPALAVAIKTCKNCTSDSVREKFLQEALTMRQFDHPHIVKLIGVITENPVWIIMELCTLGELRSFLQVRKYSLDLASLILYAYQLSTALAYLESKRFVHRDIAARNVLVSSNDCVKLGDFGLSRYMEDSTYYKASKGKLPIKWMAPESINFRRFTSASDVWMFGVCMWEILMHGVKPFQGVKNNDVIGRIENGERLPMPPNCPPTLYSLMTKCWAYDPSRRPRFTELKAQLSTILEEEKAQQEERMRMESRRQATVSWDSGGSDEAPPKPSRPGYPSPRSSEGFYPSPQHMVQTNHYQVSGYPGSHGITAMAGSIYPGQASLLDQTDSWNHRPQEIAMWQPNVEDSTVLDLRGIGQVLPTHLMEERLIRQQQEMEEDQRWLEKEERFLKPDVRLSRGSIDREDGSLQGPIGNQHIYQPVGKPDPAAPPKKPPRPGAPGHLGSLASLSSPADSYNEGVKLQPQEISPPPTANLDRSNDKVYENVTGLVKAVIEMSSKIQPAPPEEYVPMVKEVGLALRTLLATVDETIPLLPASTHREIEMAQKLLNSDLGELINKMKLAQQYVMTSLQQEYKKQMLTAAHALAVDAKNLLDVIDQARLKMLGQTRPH

[9] = target: Rho-associated protein kinase 1 (Homo sapiens) (UniProt Q13464); experiment: Inhibition of GST-tagged recombinant human ROCK1 catalytic domain (1-535) expressed in baculovirus expression system at 1 uM by Selectscreen kinase assay; how it was run: as §2
Chain of Rho-associated protein kinase 1 (Homo sapiens) (Q13464 2-1354 limits assumed): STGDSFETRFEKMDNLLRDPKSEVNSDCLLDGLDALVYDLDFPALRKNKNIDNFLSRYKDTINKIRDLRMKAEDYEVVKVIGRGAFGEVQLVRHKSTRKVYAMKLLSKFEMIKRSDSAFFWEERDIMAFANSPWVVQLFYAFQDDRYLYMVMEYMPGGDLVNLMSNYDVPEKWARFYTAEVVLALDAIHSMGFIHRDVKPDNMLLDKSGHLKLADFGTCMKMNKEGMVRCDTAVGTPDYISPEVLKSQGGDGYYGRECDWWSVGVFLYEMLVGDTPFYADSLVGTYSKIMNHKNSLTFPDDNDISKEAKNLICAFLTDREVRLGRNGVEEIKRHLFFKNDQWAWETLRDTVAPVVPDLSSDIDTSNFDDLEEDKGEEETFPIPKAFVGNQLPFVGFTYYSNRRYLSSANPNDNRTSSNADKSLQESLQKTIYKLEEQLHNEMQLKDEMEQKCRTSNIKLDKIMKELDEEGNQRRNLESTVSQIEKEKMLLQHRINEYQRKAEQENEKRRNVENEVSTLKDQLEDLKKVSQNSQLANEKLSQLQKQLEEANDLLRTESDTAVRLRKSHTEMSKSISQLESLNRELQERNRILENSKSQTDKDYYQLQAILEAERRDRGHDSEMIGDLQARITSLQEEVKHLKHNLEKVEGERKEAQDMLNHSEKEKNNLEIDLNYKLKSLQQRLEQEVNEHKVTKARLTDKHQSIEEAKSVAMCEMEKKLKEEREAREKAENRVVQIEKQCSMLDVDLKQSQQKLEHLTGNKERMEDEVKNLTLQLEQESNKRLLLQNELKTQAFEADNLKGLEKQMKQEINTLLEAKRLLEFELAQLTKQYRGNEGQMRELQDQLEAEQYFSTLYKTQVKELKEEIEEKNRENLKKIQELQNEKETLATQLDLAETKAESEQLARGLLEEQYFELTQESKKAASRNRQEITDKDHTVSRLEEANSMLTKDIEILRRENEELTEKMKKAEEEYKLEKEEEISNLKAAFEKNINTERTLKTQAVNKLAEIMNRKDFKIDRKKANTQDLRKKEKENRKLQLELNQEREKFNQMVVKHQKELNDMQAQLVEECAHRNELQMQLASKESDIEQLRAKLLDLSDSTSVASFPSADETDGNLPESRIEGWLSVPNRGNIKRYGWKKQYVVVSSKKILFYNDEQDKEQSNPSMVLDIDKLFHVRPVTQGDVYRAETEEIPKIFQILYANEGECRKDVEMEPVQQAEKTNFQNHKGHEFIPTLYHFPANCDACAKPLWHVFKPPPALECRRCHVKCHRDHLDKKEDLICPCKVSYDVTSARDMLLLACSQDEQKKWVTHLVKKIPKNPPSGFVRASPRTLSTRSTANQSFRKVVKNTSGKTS

[10] = system: MDA-MB-231; experiment: Induction of apoptosis in human MDA-MB-231 cells assessed as viable cells at 0.1 uM incubated for 48 hrs by Annexin V-FITC/PI staining based flow cytometric analysis (reference value: 95.84%); format: functional; settings: read-out: Activity
[11] = system: MDA-MB-231; experiment: Induction of apoptosis in human MDA-MB-231 cells assessed as early apoptotic cells at 0.1 uM incubated for 48 hrs by Annexin V-FITC/PI staining based flow cytometric analysis (reference value: 1.58%); format: functional
[12] = system: MDA-MB-231; experiment: Induction of apoptosis in human MDA-MB-231 cells assessed as necrotic cells at 0.2 uM incubated for 48 hrs by Annexin V-FITC/PI staining based flow cytometric analysis (reference value: 1.08%); format: functional
[13] = system: MDA-MB-231; experiment: Induction of apoptosis in human MDA-MB-231 cells assessed as viable cells at 0.4 uM incubated for 48 hrs by Annexin V-FITC/PI staining based flow cytometric analysis (reference value: 95.84%); format: functional; settings: read-out: Activity
[14] = system: MDA-MB-231; experiment: Induction of cell cycle arrest in human MDA-MB-231 cells assessed as accumulation of cells at G0/G1 phase at 0.1 uM measured after 48 hrs by PI staining based flow cytometry method (reference value: 43.43%); format: functional
[15] = system: MDA-MB-231; experiment: Induction of cell cycle arrest in human MDA-MB-231 cells assessed as accumulation of cells at S phase at 0.1 uM measured after 48 hrs by PI staining based flow cytometry method (reference value: 39.17%); format: functional
[16] = system: MDA-MB-231; experiment: Induction of cell cycle arrest in human MDA-MB-231 cells assessed as accumulation of cells at G0/G1 phase at 0.2 uM measured after 48 hrs by PI staining based flow cytometry method (reference value: 43.43%); format: functional
[17] = system: MDA-MB-231; experiment: Induction of cell cycle arrest in human MDA-MB-231 cells assessed as accumulation of cells at G2/M phase at 0.2 uM measured after 48 hrs by PI staining based flow cytometry method (reference value: 17.40%); format: functional
[18] = system: MDA-MB-231; experiment: Inhibition of cell migration in human MDA-MB-231 cells measured after 48 hrs by wound healing assay; format: functional, cell-based; settings: dose 0.15-0.6 µM
How it was run: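 MDA-MB-231 cells (2×10^6/well) were grown to confluence and the monolayer was scratched with a pipette tip. Cells were washed with PBS, kept in serum-free medium and treated with DMSO or compound at 0.15, 0.3 or 0.6 μM for 48 h. Wound closure was photographed by inverted microscope at 24 and 48 h.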

[19] = Intrinsic clearance in rat liver microsomes at 1 uM measured after 60 mins in presence of NADPH by LC-MS/MS analysis; format: ADME, Microsome; settings: read-out: CLH
How it was run: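 Rat liver microsomes (0.5 mg/mL) were incubated at 37 °C with 1 μM compound in 100 mM potassium phosphate, pH 7.4, with 10 mM MgCl2. Reaction was started with prewarmed NADPH cofactor and sampled at 0, 5, 10, 20, 30 and 60 min. Protein was precipitated with cold acetonitrile and supernatants analysed by LC-MS/MS to give half-life, 1 h remaining and intrinsic clearance.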

[20] = Half life in rat liver microsomes at 1 uM measured up to 60 mins in presence of NADPH by LC-MS/MS analysis; format: ADME, Microsome
How it was run: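 Rat liver microsomes (0.5 mg/mL) were incubated with 1 μM test compound at 37 °C in potassium phosphate buffer (pH 7.4, 100 mM, 10 mM MgCl2). The reaction was started with prewarmed NADPH cofactor (1 mmol). It was sampled at 0, 5, 10, 20, 30 and 60 min and quenched with cold acetonitrile. Protein was removed by centrifugation and the supernatant analysed by LC-MS/MS.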

[21] = system: A549; experiment: Antiproliferative activity against human A549 cells assessed as cell viability at 0.1 uM measured after 24 hrs by MTT assay (reference value: 100%); format: functional; settings: read-out: Activity
[22] = system: A549; experiment: Antiproliferative activity against human A549 cells assessed as cell viability at 0.1 uM measured after 48 hrs by MTT assay (reference value: 100%); format: functional; settings: read-out: Activity
[23] = system: A549; experiment: Antiproliferative activity against human A549 cells assessed as cell viability at 0.1 uM measured after 72 hrs by MTT assay (reference value: 100%); format: functional; settings: read-out: Activity
[24] = system: A549; experiment: Antiproliferative activity against human A549 cells assessed as cell viability at 0.5 uM measured after 48 hrs by MTT assay (reference value: 100%); format: functional; settings: read-out: Activity
[25] = system: A549; experiment: Antiproliferative activity against human A549 cells assessed as cell viability at 0.5 uM measured after 72 hrs by MTT assay (reference value: 100%); format: functional; settings: read-out: Activity
[26] = system: A549; experiment: Antiproliferative activity against human A549 cells assessed as cell viability at 2.5 uM measured after 72 hrs by MTT assay (reference value: 100%); format: functional; settings: read-out: Activity
[27] = system: MDA-MB-231; experiment: Antiproliferative activity against human MDA-MB-231 cells assessed as cell viability at 0.1 uM measured after 24 hrs by MTT assay (reference value: 100%); format: functional; settings: read-out: Activity
[28] = system: MDA-MB-231; experiment: Antiproliferative activity against human MDA-MB-231 cells assessed as cell viability at 0.5 uM measured after 48 hrs by MTT assay (reference value: 100%); format: functional; settings: read-out: Activity

- IC50 [1]: 160 nM
- IC50 [2]: 270 nM
- inhibition [3]: 15%
- inhibition [4]: 97%
- inhibition [5]: 27%
- inhibition [6]: 1%
- inhibition [7]: 48%
- inhibition [8]: 100%
- inhibition [9]: 33%
- microsomal CLint at 1 µM [19]: 10.4 µL/min/mg
- half-life at 1 µM [20]: 2.23 h
Structure (SMILES): COc1ccccc1-c1csc2cnc(Nc3ccc(C(=O)NC4CCNCC4)c(F)c3)nc12
- viability at 0.1 µM [10]: 85.5%
- Activity [11]: 7.21%
- Activity [12]: 1.72%
- viability at 0.4 µM [13]: 53.8%
- Activity [14]: 45.25%
- Activity [15]: 41.96%
- Activity [16]: 51.4%
- Activity [17]: 9.49%
- inhibition [18]: Dose-dependent effect
- viability at 0.1 µM [21]: 96.4%
- viability at 0.1 µM [22]: 78.7%
- viability at 0.1 µM [23]: 66.9%
- viability at 0.5 µM [24]: 47.4%
- viability at 0.5 µM [25]: 32.2%
- viability at 2.5 µM [26]: 18.8%
- viability at 0.1 µM [27]: 97.6%
- viability at 0.5 µM [28]: 40.7%
